Published values of several laboratories.
Protocols differ between the studies behind these lines.
Target: Serine/threonine-protein kinase 36 (STK36, Homo sapiens, UniProt Q9NRP7)
One construct used (Q9NRP7 1-1315): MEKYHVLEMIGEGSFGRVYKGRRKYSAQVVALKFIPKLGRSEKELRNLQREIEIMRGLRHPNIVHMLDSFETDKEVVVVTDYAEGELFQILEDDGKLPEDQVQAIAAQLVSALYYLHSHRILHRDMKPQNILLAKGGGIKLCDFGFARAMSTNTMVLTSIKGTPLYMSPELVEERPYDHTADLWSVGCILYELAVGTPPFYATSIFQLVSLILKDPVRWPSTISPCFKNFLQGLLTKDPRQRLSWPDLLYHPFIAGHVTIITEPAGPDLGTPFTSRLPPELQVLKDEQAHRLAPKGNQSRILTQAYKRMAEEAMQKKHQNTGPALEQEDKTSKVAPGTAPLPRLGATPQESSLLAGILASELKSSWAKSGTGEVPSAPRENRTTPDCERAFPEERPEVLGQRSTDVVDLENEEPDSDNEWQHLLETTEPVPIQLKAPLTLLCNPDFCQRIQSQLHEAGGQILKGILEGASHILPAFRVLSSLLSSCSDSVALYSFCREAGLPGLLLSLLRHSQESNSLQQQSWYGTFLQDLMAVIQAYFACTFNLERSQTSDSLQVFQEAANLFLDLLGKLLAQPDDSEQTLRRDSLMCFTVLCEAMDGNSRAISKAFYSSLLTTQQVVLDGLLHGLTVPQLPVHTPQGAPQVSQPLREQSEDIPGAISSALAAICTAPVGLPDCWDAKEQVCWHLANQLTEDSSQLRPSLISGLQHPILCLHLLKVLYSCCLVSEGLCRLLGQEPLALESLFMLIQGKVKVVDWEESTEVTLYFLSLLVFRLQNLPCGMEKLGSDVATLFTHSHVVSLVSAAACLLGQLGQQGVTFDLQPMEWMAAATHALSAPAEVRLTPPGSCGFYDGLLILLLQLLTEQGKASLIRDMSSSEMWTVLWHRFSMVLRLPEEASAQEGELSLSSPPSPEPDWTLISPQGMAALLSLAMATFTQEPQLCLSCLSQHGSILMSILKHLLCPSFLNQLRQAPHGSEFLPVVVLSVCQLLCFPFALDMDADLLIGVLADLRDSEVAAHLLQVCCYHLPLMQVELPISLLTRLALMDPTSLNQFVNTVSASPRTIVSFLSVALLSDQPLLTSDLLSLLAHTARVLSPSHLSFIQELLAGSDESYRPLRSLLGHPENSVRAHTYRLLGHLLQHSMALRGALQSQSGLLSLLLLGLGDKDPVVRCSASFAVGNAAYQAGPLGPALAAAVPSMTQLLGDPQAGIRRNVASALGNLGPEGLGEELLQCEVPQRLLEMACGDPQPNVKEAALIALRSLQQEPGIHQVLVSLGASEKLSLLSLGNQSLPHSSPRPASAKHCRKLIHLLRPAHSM

| Compound | read-out | technique | tested at | remaining binding |
| --- | --- | --- | --- | --- |
| COc1cnc(Nc2cccc(S(N)(=O)=O)c2)nc1N1CCN(c2ccccc2)CC1 | binding | competition with immobilised ligand | 1 µM | 88% |
| O=C(NCC1CCOCC1)c1n[nH]cc1NC(=O)c1c(F)cccc1F | binding | competition with immobilised ligand | 1 µM | 98% |
| Cc1cnc(Nc2ccc(C(=O)N3CCC(N4CCCC4)CC3)cc2)nc1-c1cc2ccccc2s1 | binding | competition with immobilised ligand | 1 µM | 3.6% |
| Cc1cc(-n2nc(Cc3cc(F)cc(C(F)(F)F)c3)nc2C)ccc1C(N)=O | cell-free assay | competition with immobilised ligand | 1 µM | 100% |
| c1cnn2ncc(-c3ccnc(N4CCC45COC5)n3)c2c1 | binding |  | 1 µM | 76% |
| CCN1CCN(Cc2ccc(C(=O)Nc3ccc(C)c(Oc4ccc5c(c4)CC(=O)N5)c3)cc2C(F)(F)F)CC1 | binding | competition with immobilised ligand | 1 µM | 81% |
| CN(C)c1nccc(-c2cnn3ncccc23)n1 | binding |  | 1 µM | 100% |
| COc1cccc(CNC(=O)c2nc3scc(COCc4ccc(C(=O)O)cc4)c3c(=O)[nH]2)c1 | cell-free assay | competition with immobilised ligand | 1 µM | 100% |
| O=C(NCCCN1CCOCC1)c1ccc(Nc2nccc(-c3cc4ccccc4s3)n2)cc1 | binding | competition with immobilised ligand | 1 µM | 27% |
| FC(F)(F)Oc1cccc(-c2cnc3ccc(-c4ccncc4)nn23)c1 | binding | competition with immobilised ligand | 5 µM | 95% |
| C[C@@H]1CCN(c2nccc(-c3cnn4ncccc34)n2)C1 | binding |  | 1 µM | 87% |
| CNC(=O)[C@@H]1CC[C@@H](n2c(-c3ccc4cnccc4c3)nc3ccc(C(=O)NCc4cccc(C(N)=O)c4)cc32)C1 | binding | competition with immobilised ligand | 1 µM | 93% |
| CCC(=O)N[C@@H]1CC[C@H](C(=O)N(C)c2ccc(-c3nc4ccccc4o3)cc2)C1 | cell-free assay | competition with immobilised ligand | 1 µM | 82% |
| N[C@H]1CCN(c2nccc(-c3cnn4ncccc34)n2)C1 | binding |  | 1 µM | 62% |
| CO[C@H]1CC[C@H](CNc2ccc(S(=O)(=O)NC(=O)c3ccc(N4CCN(CC5=C(c6ccc(Cl)cc6)CC(C)(C)CC5)CC4)cc3Oc3cnc4[nH]ccc4c3)cc2[N+](=O)[O-])CC1 | cell-free assay | competition with immobilised ligand | 1 µM | 71% |
| COc1ccnn2ncc(-c3ccnc(N(C)C)n3)c12 | binding |  | 1 µM | 81% |
| COc1ccc2c(c1)O[C@H](c1ccc(OC)c(OC)c1)C[C@@H]2NC(=O)C1(c2ccc3c(c2)OC(F)(F)O3)CC1 | cell-free assay | competition with immobilised ligand | 1 µM | 94% |
| O=C(NCCCN1CCOCC1)c1ccc(Nc2ncc(Cl)c(-c3ccc(Cl)s3)n2)cc1 | binding | competition with immobilised ligand | 1 µM | 6.2% |
| CN(c1ccnc(CNc2nc(Nc3ccc4c(c3)CC(=O)N4)ncc2C(F)(F)F)n1)S(C)(=O)=O | cell-free assay | competition with immobilised ligand | 1 µM | 87% |
| CN(CCCC(F)(F)F)c1nccc(-c2cnn3ncccc23)n1 | binding |  | 1 µM | 92% |
| Cc1c[nH]c2nccc(Oc3c(F)cc(Nc4cc(Cl)nc(N)n4)cc3F)c12 | cell-free assay | competition with immobilised ligand | 0.1 µM | 85% |
| C[C@@H](c1ccc(-n2cnc3c(N)ncnc32)cc1)N1CCc2nn(C)c(Cc3ccccc3)c2C1=O | binding | competition with immobilised ligand | 0.1 µM | 67% |
